Here are results for 16 molecules from PubChem BioAssay.

Calls of active or inactive are those of the source.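 Rule for the calls, unless noted: active = viability loss from added drug above about 55%, and viability with drug at most 40%, in both replicates (limit read from the data, passing the limit was not always enough); inconclusive = both conditions met in only one replicate; inactive = neither replicate meets both conditions.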

Assay [1] can be described thus: reducers of endogenous Her2 protein level, primary screen, SKBR3 breast tumor cells, AlphaScreen, ATP viability (AID 461;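 active = Her2 level under about 52% in both replicate screens, with viability over 70% of control, limit read from the data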;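 for Her2 level: lower value means less Her2 protein in the cells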;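 for viability: percent of carrier control wells set as 100% viability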). Conditions: 18-24 h, measured here: SKBR3 viability, ATP luminescence, at 10 µM.
In assay [2] the target is Receptor tyrosine-protein kinase erbB-2 (Homo sapiens) (UniProt P04626). The description is as above. Conditions: 18-24 h, at 10 µM, stronger effect = lower value.
Receptor tyrosine-protein kinase erbB-2 (Homo sapiens), sequence (P04626 whole entry, looked up): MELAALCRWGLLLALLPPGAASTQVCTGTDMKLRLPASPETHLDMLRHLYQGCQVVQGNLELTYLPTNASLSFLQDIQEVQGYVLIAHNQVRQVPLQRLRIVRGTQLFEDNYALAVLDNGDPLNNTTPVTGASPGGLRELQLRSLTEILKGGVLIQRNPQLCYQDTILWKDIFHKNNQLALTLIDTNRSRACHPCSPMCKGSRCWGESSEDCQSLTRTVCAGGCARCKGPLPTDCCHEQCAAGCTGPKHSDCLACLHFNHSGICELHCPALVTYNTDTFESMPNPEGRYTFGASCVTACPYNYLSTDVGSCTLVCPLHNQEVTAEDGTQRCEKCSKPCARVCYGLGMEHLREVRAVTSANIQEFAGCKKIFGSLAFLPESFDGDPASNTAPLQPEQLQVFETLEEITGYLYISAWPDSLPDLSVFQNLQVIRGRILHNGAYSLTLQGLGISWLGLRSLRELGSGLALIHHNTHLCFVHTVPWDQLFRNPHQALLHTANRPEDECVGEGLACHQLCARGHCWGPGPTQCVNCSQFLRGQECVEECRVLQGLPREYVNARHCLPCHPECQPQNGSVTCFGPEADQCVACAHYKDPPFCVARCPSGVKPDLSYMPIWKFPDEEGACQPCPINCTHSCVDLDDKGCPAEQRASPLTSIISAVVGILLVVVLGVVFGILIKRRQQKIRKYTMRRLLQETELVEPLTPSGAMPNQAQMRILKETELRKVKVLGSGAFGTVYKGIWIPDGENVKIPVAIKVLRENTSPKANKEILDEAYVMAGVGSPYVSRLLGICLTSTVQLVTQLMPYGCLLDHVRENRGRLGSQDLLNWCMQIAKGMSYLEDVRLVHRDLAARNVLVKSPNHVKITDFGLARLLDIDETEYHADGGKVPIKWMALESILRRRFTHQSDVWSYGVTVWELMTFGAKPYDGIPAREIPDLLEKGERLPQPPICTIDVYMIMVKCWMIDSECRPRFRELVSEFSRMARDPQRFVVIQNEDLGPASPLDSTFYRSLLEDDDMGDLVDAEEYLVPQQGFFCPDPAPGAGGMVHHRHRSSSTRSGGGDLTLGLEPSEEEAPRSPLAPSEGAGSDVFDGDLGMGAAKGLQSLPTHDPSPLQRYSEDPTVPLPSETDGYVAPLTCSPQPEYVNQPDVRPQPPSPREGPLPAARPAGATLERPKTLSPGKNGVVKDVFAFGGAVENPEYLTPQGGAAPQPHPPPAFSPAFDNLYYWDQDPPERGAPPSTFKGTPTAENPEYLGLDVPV
Assay [3] is described as follows: SK-BR-3 cell growth inhibitors, pilot screen, 24 h, human (AID 572;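 active = viability at or below 10% of carrier control in both of two separate runs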;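 note: compound exposure lasted between 18 and 24 h rather than exactly 24 h; 100% = carrier-treated control wells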). Particulars: SK-BR-3 viability, CellTiter-Glo luminescence, at 10 µM, stronger effect = lower value.
The nature of assay [4]: HUVEC growth inhibition – cell-based, human, primary screen (AID 575;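 active = viability at or below 30% in both replicate assays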;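 note: 100% = median of untreated cell wells with 0.1% DMSO on each plate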). Conditions: HUVEC proliferation, CellTiter-Glo luminescence, 72 h; at 10 µM; stronger effect = lower value. The procedure, abridged:
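Material: primary human umbilical vein endothelial cells / Schedule: 72 h exposure, 37 °C, 5% CO2, 30 min RT equilibration / Signal: ATP-based CellTiter-Glo luminescent read / Read-out basis: percent of median DMSO-control luminescence / Control set: 32 DMSO-only cell-control wells (high), 32 MePR drug-control wells (low) per plate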

Assay [5] in a line: growth inhibitors of H69AR lung tumor, primary screen, human, duplicate replicates (AID 580;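 active = viability at or under a set limit in both replicates, limit being median viability minus 3 SD, cut at about 48% in these data, passing the limit was not always enough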;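 note: 100% = mean luminescence of untreated wells and 0% = no signal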). Particulars: H69AR lung tumor cells viability, ATP luminescence, 72 h; at 10 µM; stronger effect = lower value.
Assay [6] can be described thus: reversal of MRP1-mediated doxorubicin resistance, pilot screen, H69AR cells, doxorubicin co-treatment (AID 601). Conditions: CellTiter-Glo, 72 h, at 10 µM; for differential viability (reversal): stronger effect = higher value.
A short description of assay [7]: 384-well plate pilot, post-Golgi transport modulator project, inhibition of yeast transport mutant growth (AID 636; in the data active = inhibition above about 31%). Particulars: absorbance 615 nm, about 18 h, stronger effect = higher value.
Assay [8] is described as follows: growth suppression of yeast trafficking mutant, preliminary HTS, modulators of trafficking downstream of Golgi apparatus project, 1536-format plate, OD 615 nm (AID 637; in the data active = inhibition above about 30%). Particulars: yeast transport mutant growth, absorbance 615 nm, 18 h; stronger effect = higher value.
The mark [9] stands for this setting: H69AR cells + 2 uM doxorubicin, measured here: viability with 2 uM doxorubicin, stronger effect = lower value.
The mark [10] stands for this setting: H69AR cells, compound alone cytotoxicity.

Regarding `CCOC(=O)c1c(-c2cccs2)csc1NC(=O)CCCC(=O)O`, the viability in assay [1] is 110%; in assay [3], 110% (inactive); in assay [4], 78.3% (inactive); in assay [5] it was 83.4% (inactive); in assay [6] (setting [9]), 82.4%; in assay [6] (setting [10]) it was 83.4%. The Her2 level in assay [2] was 87% (inactive). The differential viability (reversal) in assay [6] (H69AR cells + 2 uM doxorubicin) was 1.06% (inactive). Moreover, the inhibition in assay [7] is -5.79% (inactive); in assay [8], -3.27% (inactive).

With `O=C(CSc1nnc(-c2ccccc2F)o1)OCc1ccccc1`, the viability in assay [1] is 83.5%; in assay [3], 83.5% (inactive); in assay [4] it was 102% (inactive); in assay [5], 102% (inactive); in assay [6] (setting [9]), 84.3%; in assay [6] (setting [10]) it was 102%. Besides, the Her2 level in assay [2] was 88.5% (inactive). Further, the differential viability (reversal) in assay [6] (H69AR cells + 2 uM doxorubicin) is 17.8% (inactive). In addition, the inhibition in assay [7] is -5.68% (inactive); in assay [8], 2.95% (inactive).

With `C=CCOc1ccc(/C(O)=C2\C(=O)C(=O)N(CCOC)C2c2cccnc2)cc1` (stereo not given), the viability in assay [1] was 99%; in assay [3] it was 99% (inactive); in assay [4], 107% (inactive); in assay [5] it was 103% (inactive); in assay [6] (setting [9]), 88.4%; in assay [6] (setting [10]), 103%. For the same molecule, in assay [2], the Her2 level is 94.5% (inactive). In addition, the differential viability (reversal) in assay [6] (H69AR cells + 2 uM doxorubicin) was 14.8% (inactive). The inhibition in assay [7] was -6.89% (inactive); in assay [8], 1.17% (inactive).

Take `Cc1cc(O)c(C(C)C)cc1N=C1CSC(=O)N1`: the viability in assay [1] was 89%; in assay [3] it was 89% (inactive); in assay [4], 95.3% (inactive); in assay [5], 87.7% (inactive); in assay [6] (setting [9]), 86%; in assay [6] (setting [10]), 87.7%. Moreover, in assay [2], the Her2 level is 78.5% (inactive). The differential viability (reversal) in assay [6] (H69AR cells + 2 uM doxorubicin) was 1.7% (inactive). Further, the results for the inhibition in assay [7] and in assay [8] were -2.11% (inactive) and -1.82% (inactive), respectively.

For the molecule `CC(=O)Nc1ccc(Cl)c(C(N)=O)c1`, the viability in assay [1] is 110%; in assay [3], 110% (inactive); in assay [4], 97.1% (inactive); in assay [5], 95.3% (inactive); in assay [6] (setting [9]) it was 86.8%; in assay [6] (setting [10]), 95.3%. For the same molecule, in assay [2], the Her2 level is 108% (inactive). Further, the differential viability (reversal) in assay [6] (H69AR cells + 2 uM doxorubicin) is 8.55% (inactive). Also, the inhibition in assay [7] is -3.68% (inactive); in assay [8], 6.07% (inactive).

In the case of `CCOC(=O)C1=C(C)NC2=C(C(=O)CC(C)(C)C2)C1c1ccc(N(C)C)cc1` (stereo not given), the viability was 93% in assay [1]; 93% (inactive) in assay [3]; 87% (inactive) in assay [4]; 94.3% (inactive) in assay [5]; 96.6% in assay [6] (setting [9]); 94.3% in assay [6] (setting [10]). Besides, in assay [2], the Her2 level was 116% (inactive). The differential viability (reversal) in assay [6] (H69AR cells + 2 uM doxorubicin) is -2.37% (inactive). In addition, the inhibition in assay [7] was 1.3% (inactive); in assay [8], -5.9% (inactive).

Consider `CC1=C(C)[N+](=O)C2CCCCC2N1[O-]` (stereo not given), for which the viability in assay [1] was 89%; in assay [3] it was 89% (inactive); in assay [4] it was 104% (inactive); in assay [5], 94.4% (inactive); in assay [6] (setting [9]) it was 84.6%; in assay [6] (setting [10]), 94.4%. Further, the Her2 level in assay [2] was 112% (inactive). In addition, the differential viability (reversal) in assay [6] (H69AR cells + 2 uM doxorubicin) was 9.79% (inactive). The inhibition is -5.97% (inactive) in assay [7] and -9.34% (inactive) in assay [8].

With `Cn1c(=O)cc(SCC(=O)N2CCOCC2)c2ccc(Cl)cc21`, the viability in assay [1] is 108%; in assay [3], 108% (inactive); in assay [4], 76.1% (inactive); in assay [5] it was 93.2% (inactive); in assay [6] (setting [9]), 83.3%; in assay [6] (setting [10]), 93.2%. For the same molecule, the Her2 level in assay [2] was 99.5% (inactive). Also, the differential viability (reversal) in assay [6] (H69AR cells + 2 uM doxorubicin) is 9.88% (inactive). Besides, the results for the inhibition in assay [7] and in assay [8] were -2.37% (inactive) and -1.61% (inactive), respectively.

Consider `CN1CCN(/C=N/c2sc3c(c2C#N)CCCCC3)CC1`, for which the viability in assay [1] is 97%; in assay [3] it was 97% (inactive); in assay [4] it was 75.9% (inactive); in assay [5], 84.2% (inactive); in assay [6] (setting [9]), 78.1%; in assay [6] (setting [10]), 84.2%. In addition, the Her2 level in assay [2] was 96.5% (inactive). In addition, the differential viability (reversal) in assay [6] (H69AR cells + 2 uM doxorubicin) is 6.14% (inactive). In addition, the inhibition is 0.67% (inactive) in assay [7] and -9.52% (inactive) in assay [8].

With `N#CC1=C(N)S[C@H](C(=O)C23CC4CC(CC(C4)C2)C3)[C@H]1c1ccncc1`, the viability in assay [1] was 81%; in assay [3] it was 81% (inactive); in assay [4], 41% (inactive); in assay [5], 93.7% (inactive); in assay [6] (setting [9]), 46.1%; in assay [6] (setting [10]), 93.7%. For the same molecule, the Her2 level in assay [2] is 79% (inactive). Further, the differential viability (reversal) in assay [6] (H69AR cells + 2 uM doxorubicin) is 47.6% (inactive). Further, the inhibition in assay [7] is -2.8% (inactive); in assay [8], 4.84% (inactive).

On to `COc1ccccc1N1CCN(CCCNC(=O)Nc2ccccc2)CC1`, for which the viability in assay [1] is 129%; in assay [3], 129% (inactive); in assay [4] it was 84.5% (inactive); in assay [5], 90.3% (inactive); in assay [6] (setting [9]) it was 91.8%; in assay [6] (setting [10]), 90.3%. Also, the Her2 level in assay [2] was 83.5% (inactive). Also, the differential viability (reversal) in assay [6] (H69AR cells + 2 uM doxorubicin) is -1.53% (inactive). The inhibition in assay [7] was -2.76% (inactive); in assay [8], -0.48% (inactive).

Take `CCN(CCNC(=O)C1CCN(S(C)(=O)=O)CC1)c1ccccc1`: the viability was 91% in assay [1]; 91% (inactive) in assay [3]; 93.3% (inactive) in assay [4]; 88.2% (inactive) in assay [5]; 82.8% in assay [6] (setting [9]); 88.2% in assay [6] (setting [10]). Further, the Her2 level in assay [2] was 104% (inactive). The differential viability (reversal) in assay [6] (H69AR cells + 2 uM doxorubicin) was 5.42% (inactive). Also, the values for the inhibition in assay [7] and in assay [8] were -1.67% (inactive) and -1% (inactive), respectively.

For `CCOc1cc(C(=O)Nc2ccon2)cc(OCC)c1OCC`, the viability is 100% in assay [1]; 100% (inactive) in assay [3]; 96.8% (inactive) in assay [4]; 99.4% (inactive) in assay [5]; 97.2% in assay [6] (setting [9]); 99.4% in assay [6] (setting [10]). The Her2 level in assay [2] was 110% (inactive). For the same molecule, the differential viability (reversal) in assay [6] (H69AR cells + 2 uM doxorubicin) is 2.21% (inactive). In addition, the inhibition is -3.03% (inactive) in assay [7] and -1.17% (inactive) in assay [8].

Regarding `CN1CCCN(CC(O)COCc2cccs2)CC1` (stereo not given), the viability in assay [1] is 89.5%; in assay [3] it was 89.5% (inactive); in assay [4], 87.3% (inactive); in assay [5], 111% (inactive); in assay [6] (setting [9]), 96.6%; in assay [6] (setting [10]), 111%. In addition, the Her2 level in assay [2] is 84% (inactive). In addition, the differential viability (reversal) in assay [6] (H69AR cells + 2 uM doxorubicin) is 14.2% (inactive). In addition, the inhibition in assay [7] is -5.54% (inactive); in assay [8], -1.8% (inactive).

With `CCCn1c(NCc2ccc3c(c2)OCO3)nc2ccccc21`, the viability in assay [1] is 94%; in assay [3], 94% (inactive); in assay [4], 80.1% (inactive); in assay [5], 97.2% (inactive); in assay [6] (setting [9]), 84.9%; in assay [6] (setting [10]), 97.2%. Also, in assay [2], the Her2 level was 85% (inactive). Also, the differential viability (reversal) in assay [6] (H69AR cells + 2 uM doxorubicin) was 12.3% (inactive). For the same molecule, the inhibition is -5.6% (inactive) in assay [7] and -1.13% (inactive) in assay [8].

With `CC1(C)Cc2cccc(OCC(O)CN3CCN(c4ccccn4)CC3)c2O1` (stereo not given), the viability in assay [1] is 84%; in assay [3] it was 84% (inactive); in assay [4], 86.1% (inactive); in assay [5], 70.3% (inactive); in assay [6] (setting [9]), 88%; in assay [6] (setting [10]), 70.3%. Also, in assay [2], the Her2 level is 94% (inactive). In addition, in assay [6] (H69AR cells + 2 uM doxorubicin), the differential viability (reversal) was -17.7% (inactive). The inhibition in assay [7] is -3.38% (inactive); in assay [8], -7.3% (inactive).
